# Measured values taken from ChEMBL document CHEMBL1123198, “Stereoselective syntheses of the trans-decahydroquinoline-5-carboxylic acid epimers. Diastereomeric zwitterionic probes of gamma-aminobutyric acid related biological properties in vitro and in vivo” (1986).
# Key:
# Rattus norvegicus = species: Rattus norvegicus; assay: Cyclic AMP accumulation in Rat brain cerebral cortical slices by the compound, activity expressed as % conversion; format: functional
# Procedure, shortened: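 Rat cerebral cortical slices were used for cAMP accumulation. cAMP was isolated by double-column chromatography. Values are means of two experiments, each run in duplicate.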
# [1] = biological target: T1, GABA-A receptor; anion channel (Rattus norvegicus) (UniProt O09028+P15431+P18506+P18508+P19969+P20236+P23574+P23576+P28471+P28473+P30191+P62813+P63079+P63138+Q91ZM7+Q9ES14); assay: Displacement of [35S]TBPS from GABA-A receptor of rat brain membranes; format: cell membranes; parameters: concentration or dose not given beside the values; conditions: Membrane
# Procedure, shortened: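 [35S]TBPS binding assay with nonspecific binding defined by 10 µM unlabelled TBPS. Values are means of two experiments, each in duplicate.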
# [2] = biological target: T1, GABA-A receptor; anion channel (Rattus norvegicus); conditions: Brain, Brain membranes
# [3] = biological target: T1, GABA-A receptor; anion channel (Rattus norvegicus); assay: Displacement of [3H]diazepam binding in rat brain membranes; format: cell membranes; parameters: unit not given here
# Procedure, shortened: (§1)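 [3H]Diazepam binding, alone and GABA-activated, was measured in brain membranes. Nonspecific binding was taken with 1 µM unlabelled diazepam. Values are means of two experiments, each in duplicate.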
# [4] = biological target: GABA B receptor (Rattus norvegicus) (UniProt Q9Z0U4+O88871); assay: Displacement of [3H]-GABA from Gamma-aminobutyric acid type B receptor in rat brain membranes; format: cell membranes; parameters: concentration or dose not given beside the values
# Procedure, shortened: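 GABA-B binding: rat brain membranes were incubated with [3H]GABA plus 40 µM isoguvacine to block GABA-A sites. Nonspecific binding was defined with 100 µM baclofen. Values are means of three experiments, each in duplicate; standard errors were below 20%.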
# [5] = biological target: T1, GABA-A receptor; anion channel (Rattus norvegicus); conditions: Brain, Brain membranes; remark: listed apart in the source
# [6] = biological target: T1, GABA-A receptor; anion channel (Rattus norvegicus); assay: Displacement of [3H]-GABA from Gamma-aminobutyric acid A receptor in rat brain membranes; format: cell membranes; parameters: concentration or dose not given beside the values
# Procedure, shortened: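 GABA-A binding used [3H]GABA as ligand, with nonspecific binding taken in 1 mM unlabelled GABA. Values are means of three experiments, each in duplicate; standard error of the means was below 10%.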
# Mus musculus [7] = species: Mus musculus; assay: Reversal of convulsant effect by Diazepam pretreatment at 100 ug ICV dose, 5/5 mice affected; format: functional
# Mus musculus [8] = assay: Reversal of convulsant effect by Diazepam pretreatment (5 mg/kg) at 100 ug ICV dose, 4/4 mice affected; format: functional
# Mus musculus [9] = assay: Reversal of convulsant effect by Diazepam pretreatment (10 mg/kg) at 100 ug ICV dose, 0/5 mice affected; format: functional
# Mus musculus [10] = assay: Convulsant effect on ICV administration in mice at 25microg, 0/5 mice affected; format: functional
# Procedure, shortened: (§2)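 Mice under halothane anaesthesia got a 4 µL injection into the left ventricle at 25, 50 or 100 µg, with saline controls. Mice sat in a 1-L beaker and were watched for seizures from 2 min after injection, and for behaviour over 40 min. A seizure counted when tonic-clonic convulsions occurred and the mouse fell on its flank. Read-out: mice convulsing/mice tested, and seizure duration in min (mean ± SEM).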
# Mus musculus [11] = assay: Convulsant effect on ICV administration in mice at 50 ug; format: functional; procedure, shortened: as §2
# Mus musculus [12] = assay: Convulsant effect on ICV administration in mice at 100microg, 5/5 mice affected; format: functional; procedure, shortened: as §2
# Mus musculus [13] = assay: Reversal of convulsant effect by Diazepam pretreatment (2 mg/kg) at 100 ug ICV dose, 5/5 mice affected; format: functional
# Mus musculus [14] = assay: Convulsant effect on ICV administration in mice at 50microg, 5/5 mice affected; format: functional; procedure, shortened: as §2
# Mus musculus [15] = assay: Convulsant effect on ICV administration in mice at 100 ug; format: functional; procedure, shortened: as §2
# [16] = biological target: GABA transporter (Rattus norvegicus) (UniProt P31647+P23978+P31646+P48056); assay: Inhibition of [3H]GABA uptake from rat brain membranes; format: functional, cell membranes; conditions: Membrane, concentration not given here
# Sequence of GABA transporter (Rattus norvegicus) (P31646 whole entry, looked up): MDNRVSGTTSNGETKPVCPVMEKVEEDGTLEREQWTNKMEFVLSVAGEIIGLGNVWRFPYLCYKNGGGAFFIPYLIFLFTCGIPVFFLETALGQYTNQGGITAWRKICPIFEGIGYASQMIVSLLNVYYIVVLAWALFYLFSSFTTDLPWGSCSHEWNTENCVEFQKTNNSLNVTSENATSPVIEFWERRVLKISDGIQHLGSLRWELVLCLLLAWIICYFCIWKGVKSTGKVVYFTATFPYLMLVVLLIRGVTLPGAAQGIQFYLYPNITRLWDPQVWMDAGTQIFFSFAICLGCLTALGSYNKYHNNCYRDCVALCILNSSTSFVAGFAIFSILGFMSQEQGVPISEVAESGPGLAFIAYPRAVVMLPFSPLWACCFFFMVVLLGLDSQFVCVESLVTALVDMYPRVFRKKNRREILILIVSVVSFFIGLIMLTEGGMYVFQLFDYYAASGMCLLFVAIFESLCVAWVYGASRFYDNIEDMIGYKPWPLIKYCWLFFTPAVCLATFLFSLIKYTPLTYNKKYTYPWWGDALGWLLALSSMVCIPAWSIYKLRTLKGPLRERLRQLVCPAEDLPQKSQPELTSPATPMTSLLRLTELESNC
# Sequence of GABA transporter (Rattus norvegicus) (P31647 whole entry, looked up): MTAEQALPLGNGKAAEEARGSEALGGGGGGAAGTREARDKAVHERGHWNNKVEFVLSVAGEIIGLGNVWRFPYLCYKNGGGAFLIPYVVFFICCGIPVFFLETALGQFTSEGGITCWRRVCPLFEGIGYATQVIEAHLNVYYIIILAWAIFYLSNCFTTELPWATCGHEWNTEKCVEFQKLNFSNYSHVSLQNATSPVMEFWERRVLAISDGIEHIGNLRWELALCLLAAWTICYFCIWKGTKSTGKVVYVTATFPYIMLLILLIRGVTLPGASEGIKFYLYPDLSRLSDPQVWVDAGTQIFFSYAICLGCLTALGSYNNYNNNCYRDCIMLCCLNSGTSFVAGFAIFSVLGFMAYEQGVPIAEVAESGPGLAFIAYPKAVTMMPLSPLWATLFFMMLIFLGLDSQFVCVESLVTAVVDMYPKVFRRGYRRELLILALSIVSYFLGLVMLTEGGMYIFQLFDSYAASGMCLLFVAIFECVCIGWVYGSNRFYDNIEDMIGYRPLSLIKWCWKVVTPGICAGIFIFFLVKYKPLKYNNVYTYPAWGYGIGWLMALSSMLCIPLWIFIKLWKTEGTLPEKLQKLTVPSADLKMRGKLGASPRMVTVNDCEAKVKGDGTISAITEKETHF
# Sequence of GABA transporter (Rattus norvegicus) (P48056 whole entry, looked up): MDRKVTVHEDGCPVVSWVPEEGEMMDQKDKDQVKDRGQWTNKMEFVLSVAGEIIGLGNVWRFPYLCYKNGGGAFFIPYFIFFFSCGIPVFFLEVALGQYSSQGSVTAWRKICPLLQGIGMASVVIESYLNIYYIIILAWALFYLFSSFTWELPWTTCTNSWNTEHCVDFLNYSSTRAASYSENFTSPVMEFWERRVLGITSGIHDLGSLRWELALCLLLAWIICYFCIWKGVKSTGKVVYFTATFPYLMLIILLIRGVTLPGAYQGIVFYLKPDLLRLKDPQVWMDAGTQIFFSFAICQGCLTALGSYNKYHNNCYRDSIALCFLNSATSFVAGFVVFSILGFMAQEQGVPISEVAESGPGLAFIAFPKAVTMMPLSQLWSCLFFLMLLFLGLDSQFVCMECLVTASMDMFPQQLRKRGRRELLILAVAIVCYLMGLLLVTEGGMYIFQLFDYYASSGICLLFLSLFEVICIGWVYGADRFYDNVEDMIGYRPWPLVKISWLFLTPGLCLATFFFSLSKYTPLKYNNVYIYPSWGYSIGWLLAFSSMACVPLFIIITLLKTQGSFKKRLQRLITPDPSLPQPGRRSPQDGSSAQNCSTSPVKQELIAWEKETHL
# Procedure, shortened: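 High-affinity [3H]GABA uptake was measured into rat brain synaptosomes. Values are means of two experiments.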
# [17] = biological target: T1, GABA-A receptor; anion channel (Rattus norvegicus); assay: Displacement of GABA activated [3H]diazepam binding in rat brain membranes; format: cell membranes; procedure, shortened: as §1
# [18] = biological target: T1, GABA-A receptor; anion channel (Rattus norvegicus); assay: Displacement of GABA activated [3H]diazepam binding in rat brain membranes at 100 uM; format: cell membranes; procedure, shortened: as §1
# [19] = biological target: T1, GABA-A receptor; anion channel (Rattus norvegicus); assay: Displacement of [3H]diazepam binding to rat brain membranes at 100 uM concentration; format: cell membranes; conditions: Membrane; procedure, shortened: as §1
# Mus musculus [20] = assay: Reversal of convulsant effect by Diazepam pretreatment (2 mg/kg) at 100 ug ICV dose, 4/4 mice affected; format: functional
# Mus musculus [21] = assay: Reversal of convulsant effect by Diazepam pretreatment (10 mg/kg) at 100 ug ICV dose, 0/6 mice affected; format: functional
# Mus musculus [22] = assay: Reversal of convulsant effect by Diazepam pretreatment (5 mg/kg) at 100 ug ICV dose, 5/5 mice affected; format: functional
# Mus musculus [23] = assay: Convulsant effect on ICV administration in mice at 50microg, 1/6 mice affected; format: functional; procedure, shortened: as §2
structure (smiles),measurement,setting,value
CC(C)NCC(O)c1ccc(O)c(O)c1.NCC(CC(=O)O)c1ccc(Cl)cc1.O=C(O)C1CCCC2NCCCC21 (stereo not given),Conversion,Rattus norvegicus,2.65%
CC(C)NCC(O)c1ccc(O)c(O)c1.O=C(O)C1CCCC2NCCCC21 (stereo not given),Conversion,Rattus norvegicus,0.84%
CC(C)NCC(O)c1ccc(O)c(O)c1.NCC(CC(=O)O)c1ccc(Cl)cc1 (stereo not given),Conversion,Rattus norvegicus,2.56%
C=C(C)[C@@H]1[C@H]2OC(=O)[C@@H]1[C@]1(O)C[C@H]3O[C@]34C(=O)O[C@H]2[C@]14C,Displacement,[1],90%
CC(C)NCC(O)c1ccc(O)c(O)c1.O=C(O)[C@@H]1CCCC2NCCCC21 (stereo not given),Binding affinity (spec bound mg-1),[2],0.91
CN1C(=O)CN=C(c2ccccc2)c2cc(Cl)ccc21,Binding affinity (spec bound mg-1),[3],29.3
NCCCC(=O)O,Displacement,[4],100%
same,Binding affinity (spec bound mg-1),[5],55.4
same,Displacement,[6],100%
O=C(O)[C@@H]1CCCC2NCCCC21 (stereo in doubt; 3) [listing 1 of 2 here],Tonic-clonic seizure,Mus musculus [7],5
same,Tonic-clonic seizure,Mus musculus [8],4
same,Tonic-clonic seizure,Mus musculus [9],0
same,Tonic-clonic seizure,Mus musculus [10],0
same,Duration of seizure,Mus musculus [11],9.5 min
same,Tonic-clonic seizure,Mus musculus [12],5
same,Tonic-clonic seizure,Mus musculus [13],5
same,Tonic-clonic seizure,Mus musculus [14],5
same,Duration of seizure,Mus musculus [15],26.5 min
O=C(O)[C@@H]1CCCC2NCCCC21 (stereo in doubt; 3) [listing 2 of 2 here],Displacement,[4],< 10%
same,inhibition,[16],< 5%
same,Binding affinity (spec bound mg-1),[17],59.1
same,Displacement,[6],< 10%
same,Displacement,[1],< 5%
same,Binding affinity (spec bound mg-1),[3],28.8
CC(C)NCC(O)c1ccc(O)c(O)c1.NCC(CC(=O)O)c1ccc(Cl)cc1.O=C(O)[C@@H]1CCCC2NCCCC21 (stereo in doubt; form 1),Conversion,Rattus norvegicus,2.59%
O=C(O)[C@@H]1CCCC2NCCCC21 (stereo in doubt; form 1),Displacement,[4],< 10%
same,Binding affinity (spec bound mg-1),[18],55.3
same,inhibition,[16],< 5%
same,Displacement,[6],< 10%
same,Binding affinity (spec bound mg-1),[19],31.9
same,Displacement,[1],< 5%
CC(C)NCC(O)c1ccc(O)c(O)c1.O=C(O)[C@@H]1CCCC2NCCCC21 (stereo in doubt; form 2),Conversion,Rattus norvegicus,0.86%
O=C(O)[C@@H]1CCCC2NCCCC21 (stereo in doubt; form 2),Displacement,[4],< 10%
same,inhibition,[16],15%
same,Binding affinity (spec bound mg-1),[17],59.4
same,Displacement,[6],< 10%
same,Displacement,[1],< 5%
same,Binding affinity (spec bound mg-1),[3],32
CC(C)NCC(O)c1ccc(O)c(O)c1.NCC(CC(=O)O)c1ccc(Cl)cc1.O=C(O)[C@@H]1CCCC2NCCCC21 (stereo in doubt; form 3),Conversion,Rattus norvegicus,2.81%
CC(C)NCC(O)c1ccc(O)c(O)c1.NCC(CC(=O)O)c1ccc(Cl)cc1.O=C(O)[C@@H]1CCCC2NCCCC21 (stereo in doubt; form 4),Conversion,Rattus norvegicus,2.63%
CC(C)NCC(O)c1ccc(O)c(O)c1.O=C(O)[C@@H]1CCCC2NCCCC21 (stereo in doubt; form 5),Conversion,Rattus norvegicus,0.8%
O=C(O)C1CCCC2NCCCC21 (trans isomer),Tonic-clonic seizure,Mus musculus [7],5
same,Displacement,[4],38%
same,Tonic-clonic seizure,Mus musculus [20],4
same,Tonic-clonic seizure,Mus musculus [21],0
same,inhibition,[16],< 5%
same,Tonic-clonic seizure,Mus musculus [10],0
same,Duration of seizure,Mus musculus [11],0.8 min
same,Tonic-clonic seizure,Mus musculus [12],5
same,Tonic-clonic seizure,Mus musculus [22],5
same,Binding affinity (spec bound mg-1),[17],65.5
same,Displacement,[6],43%
same,Displacement,[1],< 5%
same,Binding affinity (spec bound mg-1),[3],35
same,Tonic-clonic seizure,Mus musculus [23],1
same,Duration of seizure,Mus musculus [15],11.7 min
NCC(CC(=O)O)c1ccc(Cl)cc1 (stereo not given) [BACLOFEN],Displacement,[4],100%
same,Displacement,[6],15%
same,Conversion,Rattus norvegicus,0.2%
CC(C)NCC(O)c1ccc(O)c(O)c1 (stereo not given) [ISOPROTERENOL],Conversion,Rattus norvegicus,0.84%
